Results taken from ChEMBL document CHEMBL3596133, “Discovery and structural analyses of S-adenosyl-L-homocysteine hydrolase inhibitors based on non-adenosine analogs” (Bioorg Med Chem, 2015).
Activity calls are given as the source filed them. The calls are words filed in the database; no cut-off is given here.

Legend:
Adenosylhomocysteinase [1] = target: Adenosylhomocysteinase (Homo sapiens, UniProt P23526); assay: Inhibition of recombinant human S-adenosyl-L-homocysteine hydrolase assessed as hydrolysis of AdoHcy after 8 mins by HPLC analysis
In short: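 Human recombinant enzyme (50 ng) added after test compound to 10 μM AdoHcy plus adenosine deaminase (4 units) in 50 mM phosphate buffer pH 7.2 with 1 mM EDTA. Incubated at 37 °C for 8 min, then stopped with 1 mol/L perchloric acid and centrifuged at 4 °C. Read-out is AdoHcy hydrolysis activity. IC50 given as mean ± standard error of triplicate determinations.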

Adenosylhomocysteinase [2] = target: T1, Adenosylhomocysteinase (Rattus norvegicus, UniProt P10760); assay: Reversible inhibition of rat liver S-adenosyl-L-homocysteine hydrolase; type: tissue-based
T1 sequence (P10760 whole entry): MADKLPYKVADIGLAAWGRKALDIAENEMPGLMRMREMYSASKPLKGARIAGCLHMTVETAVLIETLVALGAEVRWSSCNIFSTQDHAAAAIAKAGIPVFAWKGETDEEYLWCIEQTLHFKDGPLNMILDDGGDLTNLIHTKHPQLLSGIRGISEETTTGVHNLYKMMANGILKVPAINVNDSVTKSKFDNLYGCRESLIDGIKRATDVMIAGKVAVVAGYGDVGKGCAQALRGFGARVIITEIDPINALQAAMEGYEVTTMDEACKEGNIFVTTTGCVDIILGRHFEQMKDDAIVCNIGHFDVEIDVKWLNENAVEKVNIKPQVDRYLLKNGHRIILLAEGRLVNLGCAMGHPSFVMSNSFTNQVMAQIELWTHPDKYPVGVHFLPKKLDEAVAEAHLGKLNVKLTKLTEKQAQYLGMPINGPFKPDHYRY

CN(C(=O)CN(CC(=O)NC1CCCN(C(=O)OC(C)(C)C)C1)c1cc(Cl)ccc1Oc1ccc(Cl)cc1)C1Cc2ccccc2C1 (stereo unspecified)
IC50 (Adenosylhomocysteinase [1]): 1200 nM

CCN(CCNC(=O)CN(CC(=O)N(C)C1Cc2ccccc2C1)c1cc(Cl)ccc1Oc1ccc(Cl)cc1)C(=O)OC(C)(C)C
IC50 (Adenosylhomocysteinase [1]): 60 nM

O=C(CN(CC(=O)N1CCCc2ccccc21)c1cc(Cl)ccc1Oc1ccc(Cl)cc1)NCCN1CCCC1
IC50 (Adenosylhomocysteinase [1]): 2300 nM

CN(C(=O)CN(CC(=O)NC1CCCNC1)c1cc(Cl)ccc1Oc1ccc(Cl)cc1)C1Cc2ccccc2C1 (stereo unspecified)
inhibition (Adenosylhomocysteinase [1]): Active

CN(C(=O)CN(CC(=O)NCCN1CCCC1)c1cc(Cl)ccc1Oc1ccc(Cl)cc1)C1CCNCC1
IC50 (Adenosylhomocysteinase [1]): > 100000 nM

CN(C(=O)CN(CC(=O)NC[C@H]1CCCN1C(=O)OC(C)(C)C)c1cc(Cl)ccc1Oc1ccc(Cl)cc1)C1Cc2ccccc2C1
IC50 (Adenosylhomocysteinase [1]): 600 nM

CN(C(=O)CN(CC(=O)NC1CCN(C(=O)OC(C)(C)C)C1)c1cc(Cl)ccc1Oc1ccc(Cl)cc1)C1Cc2ccccc2C1 (stereo unspecified)
IC50 (Adenosylhomocysteinase [1]): 1500 nM

CN(CCNC(=O)CN(CC(=O)N(C)C1Cc2ccccc2C1)c1cc(Cl)ccc1Oc1ccc(Cl)cc1)C(=O)OC(C)(C)C
IC50 (Adenosylhomocysteinase [1]): 70 nM

CN(C(=O)CN(CC(=O)NC[C@@H]1CCCN1C(=O)OC(C)(C)C)c1cc(Cl)ccc1Oc1ccc(Cl)cc1)C1Cc2ccccc2C1
IC50 (Adenosylhomocysteinase [1]): 110 nM

CC(C)N(CCNC(=O)CN(CC(=O)N(C)C1Cc2ccccc2C1)c1cc(Cl)ccc1Oc1ccc(Cl)cc1)C(=O)OC(C)(C)C
IC50 (Adenosylhomocysteinase [1]): 49 nM

CCNCCNC(=O)CN(CC(=O)N(C)N1Cc2ccccc2C1)c1cc(Cl)ccc1Oc1ccc(Cl)cc1
IC50 (Adenosylhomocysteinase [1]): 8.5 nM

CN(C(=O)CN(CC(=O)NC1CCNC1)c1cc(Cl)ccc1Oc1ccc(Cl)cc1)C1Cc2ccccc2C1 (stereo unspecified)
inhibition (Adenosylhomocysteinase [1]): Active

CN(C(=O)CN(CC(=O)NCC1CCCCN1C(=O)OC(C)(C)C)c1cc(Cl)ccc1Oc1ccc(Cl)cc1)C1Cc2ccccc2C1 (stereo unspecified)
IC50 (Adenosylhomocysteinase [1]): 150 nM

Nc1ncnc2c1ncn2CC(O)CO (stereo unspecified)
Ki (Adenosylhomocysteinase [2]): 1000 nM

CN(CCN1CCCC1)C(=O)CN(CC(=O)N(C)C1Cc2ccccc2C1)c1cc(Cl)ccc1Oc1ccc(Cl)cc1
IC50 (Adenosylhomocysteinase [1]): > 100000 nM

CCN(C(=O)CN(CC(=O)NCCN1CCCC1)c1cc(Cl)ccc1Oc1ccc(Cl)cc1)C1Cc2ccccc2C1
IC50 (Adenosylhomocysteinase [1]): 640 nM
